Experimental data from ChEMBL document CHEMBL4041461, “Discovery of 6,7-dihydro-3H-pyrano[4,3-c]isoxazol-3-ones as a new class of pathogen specific anti-leptospiral agents” (Eur J Med Chem, 2017).
Converted amounts (≈) assume the structure as drawn. The source made the active and inactive calls. The calls are words filed in the database; no cut-off is given here.

What was measured:
[1] = test system: Leptospira interrogans serovar Autumnalis; assay: Antibacterial activity against Leptospira interrogans serovar Autumnalis N2 at 125 ug/mL after 2 hrs by micro dilution assay; assay type: functional
How it was run: (§1)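 Preliminary screen by broth microdilution against L. interrogans serovar Autumnalis strain N2, each compound at 500, 250, 125, 62.5 and 31.25 µg/mL. Growth at each concentration was scored as resistance (R) or inhibition (I), and the MIC was taken from these scores. Triplicates.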

[2] = test system: Leptospira interrogans serovar Autumnalis; assay: Antibacterial activity against Leptospira interrogans serovar Autumnalis N2 at 62.5 ug/mL after 2 hrs by micro dilution assay; assay type: functional; how it was run: as §1
[3] = test system: Leptospira interrogans serovar Autumnalis; assay: Antibacterial activity against Leptospira interrogans serovar Autumnalis N2 at 250 ug/mL after 2 hrs by micro dilution assay; assay type: functional; how it was run: as §1
[4] = test system: Leptospira interrogans serovar Autumnalis; assay: Antibacterial activity against Leptospira interrogans serovar Autumnalis N2 at 31.25 ug/mL after 2 hrs by micro dilution assay; assay type: functional; how it was run: as §1
[5] = test system: Leptospira interrogans serovar Autumnalis; assay: Antibacterial activity against Leptospira interrogans serovar Autumnalis N2 at 500 ug/mL after 2 hrs by micro dilution assay; assay type: functional; how it was run: as §1
THP-1 [6] = assay: Induction of cell death in human THP1 cells upto 25 ug/mL after 12 hrs by propidium iodide staining based confocal laser scanning microscopic method; settings: thp-1, 12 h
How it was run: (§2)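 THP-1 cells were exposed for 12 h to a range of concentrations, then stained with propidium iodide. PI-positive apoptotic and necrotic cells were counted manually and expressed as a percentage. Controls were untreated cells and tert-butylhydroperoxide. Mean ± SD of triplicates.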

[7] = test system: Leptospira interrogans serovar Canicola; assay: Antibacterial activity against Leptospira interrogans serovar Canicola PAI-1 infected cyclophosphamide-treated BALB/c mouse assessed as inhibition of bacterial renal colonization at 20 mg/kg,ip using EMJH semi solid medium; assay type: functional, organism-based
How it was run: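 Kidneys came from infected cyclophosphamide-treated BALB/c mice dosed once daily for 3 days, including at 20 mg/kg, alongside untreated infected controls. Leptospires were re-isolated by culturing kidney material in semi-solid EMJH medium.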

[8] = Antibacterial activity against Leptospira interrogans serovar Pyrogenes Salinem after 2 hrs by micro dilution assay; assay type: functional
[9] = Antibacterial activity against Leptospira interrogans serovar Pomona after 2 hrs by micro dilution assay; assay type: functional
[10] = Antibacterial activity against Leptospira interrogans serovar Hebdomadis after 2 hrs by micro dilution assay; assay type: functional
[11] = Antibacterial activity against Leptospira interrogans serovar Hardjo Hardjoprajitno after 2 hrs by micro dilution assay; assay type: functional
Leptospira interrogans [12] = assay: (§3) Antibacterial activity against Leptospira interrogans serovar Semaranga after 2 hrs by micro dilution assay; assay type: functional
[13] = (§4) Antibacterial activity against Leptospira interrogans serovar Canicola PAI-1 infected cyclophosphamide-treated BALB/c mouse assessed as mouse survival at 5 mg/kg, ip administered once daily for 3 days; assay type: functional; settings: PAI-1, ip, 72 h
How it was run: (§5)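 Cyclophosphamide-treated (Cy-)BALB/c mice were challenged with pathogenic Leptospira Canicola. They were dosed once daily for 3 days at 5, 10 or 20 mg/kg. Controls were untreated mice and doxycycline at 5 mg/kg once daily. Survival was recorded to the end of the study period. Kidneys were checked by 16S qPCR and by re-isolation in EMJH semi-solid medium.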

[14] = Antibacterial activity against Leptospira interrogans serovar Canicola Hond Utrecht IV after 2 hrs by micro dilution assay; assay type: functional
[15] = Antibacterial activity against Leptospira interrogans serovar Ballum Mus 127 after 2 hrs by micro dilution assay; assay type: functional; settings: Mus 127, 2 h
THP-1 [16] = assay: Cytotoxicity against human THP1 cells assessed as cell growth inhibition at >=75 ug/mL after 24 hrs by MTT assay; assay type: cell-based; settings: thp-1, 24 h
THP-1 [17] = assay: Induction of cell death in human THP1 cells at >= 75 ug/mL after 12 hrs by propidium iodide staining based confocal laser scanning microscopic method; settings: thp-1, 12 h; how it was run: as §2
[18] = Antibacterial activity against Leptospira interrogans serovar Canicola PAI-1 infected cyclophosphamide-treated BALB/c mouse assessed as mouse survival at 20 mg/kg, ip administered once daily for 3 days; assay type: functional; settings: PAI-1, ip, 72 h; how it was run: as §5
[19] = Antibacterial activity against Leptospira interrogans serovar Icterohaemorrhagiae RGA after 2 hrs by micro dilution assay; assay type: functional
[20] = Antibacterial activity against Leptospira interrogans serovar Australis Ballico after 2 hrs by micro dilution assay; assay type: functional
[21] = test system: Leptospira interrogans serovar Canicola; assay: Antibacterial activity against Leptospira interrogans serovar Canicola PAI-1 infected cyclophosphamide-treated BALB/c mouse assessed as inhibition of bacterial renal colonization at 20 mg/kg,ip by RT-qPCR analysis; assay type: functional, organism-based
How it was run: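 Cyclophosphamide-treated BALB/c mice were infected with pathogenic serovar Canicola, then dosed once daily for 3 days at 5, 10 or 20 mg/kg. Controls were untreated mice and doxycycline at 5 mg/kg once daily. Leptospiral load in kidney tissue was measured by qPCR for renal colonization.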

[22] = Antibacterial activity against Leptospira interrogans serovar Bataviae Swart after 2 hrs by micro dilution assay; assay type: functional
[23] = Antibacterial activity against Leptospira interrogans serovar Autumnalis N2 after 2 hrs by micro dilution assay; assay type: functional; settings: N2, 2 h
[24] = Antibacterial activity against Leptospira interrogans serovar Javanica Poi after 2 hrs by micro dilution assay; assay type: functional
THP-1 [25] = assay: Cytotoxicity against human THP1 cells assessed as cell growth inhibition upto 25 ug/mL after 24 hrs by MTT assay; assay type: cell-based; settings: thp-1, 24 h
[26] = Antibacterial activity against Leptospira interrogans serovar Grippotyphosa Moskva V after 2 hrs by micro dilution assay; assay type: functional
Leptospira interrogans [27] = assay: Inhibition of Leptospira rRNA gene amplification assessed as thresholod cycle by SYBR Green dye-based RT-qPCR method (reference value: 11.3)
THP-1 [28] = assay: Induction of cell death in human THP1 cells at 0.5 mM after 12 hrs by propidium iodide staining based confocal laser scanning microscopic method; settings: thp-1, 12 h, 500 µM
How it was run: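 THP-1 cells were treated for 12 h and then stained with propidium iodide. Apoptotic and necrotic cells were counted manually and expressed as a percentage. Untreated cells and tert-butylhydroperoxide served as controls. Data are mean ± SD of triplicates.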

[29] = as §3; assay type: functional
[30] = test system: Leptospira interrogans serovar Canicola; assay: as §4; assay type: functional; how it was run: as §5

Row | SMILES | Activity [1] | Activity [2] | Activity [3] | Activity [4] | Activity [5] | MIC [8] [µg/mL] | MIC [9] [µg/mL] | MIC [10] [µg/mL] | MIC [11] [µg/mL] | MIC [14] [µg/mL] | MIC [15] [µg/mL] | MIC [19] [µg/mL] | MIC [20] [µg/mL] | MIC [22] [µg/mL] | MIC [23] [µg/mL] | MIC [24] [µg/mL] | MIC [26] [µg/mL] | other results
1 | CC1(C)CC2=NOC(=O)C2=C(c2ccco2)O1 | inactive | inactive | inactive | inactive | inactive |  |  |  |  |  |  |  |  |  |  |  |  | 
2 | CC1CC(=O)c2c(cc3ccccc3c2O)O1 (configuration not stated) | inactive | inactive | Active | inactive | Active |  |  |  |  |  |  |  |  |  |  |  |  | 
3 | COc1cc(OC)c2c(O)c3c(cc2c1)OC(C)(C)CC3=O | inactive | inactive | inactive | inactive | inactive |  |  |  |  |  |  |  |  |  |  |  |  | 
4 | CC1(C)CC2=NOC(=O)C2=C(c2cccs2)O1 | inactive | inactive | Active | inactive | Active | 125 (≈ 501 µM) | 250 (≈ 1000 µM) | 250 (≈ 1000 µM) | 250 (≈ 1000 µM) | 62.5 (≈ 251 µM) | 250 (≈ 1000 µM) | 250 (≈ 1000 µM) | 250 (≈ 1000 µM) | 250 (≈ 1000 µM) | 250 (≈ 1000 µM) | 250 (≈ 1000 µM) | 250 (≈ 1000 µM) | Activity (THP-1 [6]): Non-Toxic; inhibition [7]: Active; MIC (Leptospira interrogans [12]): inactive; survival at 5 mg/kg [13]: 20%; Activity (THP-1 [16]): Toxic; Activity (THP-1 [17]): Toxic; survival at 20 mg/kg [18]: 95%; inhibition [21]: Active; Activity (THP-1 [25]): Non-Toxic; Activity (Leptospira interrogans [27]): 18.5
5 | CC1(C)CC2=NOC(=O)C2=C(c2ccc(Cl)cc2)O1 | inactive | inactive | Active | inactive | Active | 250 (≈ 900 µM) | 250 (≈ 900 µM) | 250 (≈ 900 µM) | 250 (≈ 900 µM) | 125 (≈ 450 µM) | 250 (≈ 900 µM) | 250 (≈ 900 µM) | 125 (≈ 450 µM) | 250 (≈ 900 µM) | 250 (≈ 900 µM) | 250 (≈ 900 µM) | 250 (≈ 900 µM) | MIC (Leptospira interrogans [12]): inactive
6 | CC(C)(C)OO [TERT-BUTYL HYDROPEROXIDE] |  |  |  |  |  |  |  |  |  |  |  |  |  |  |  |  |  | Activity (THP-1 [28]): Toxic
7 | CCC1=C2C(=O)ON=C2CC(C)(C)O1 | inactive | inactive | Active | inactive | Active | 250 (≈ 1280 µM) | 250 (≈ 1280 µM) | 125 (≈ 640 µM) | 250 (≈ 1280 µM) | 250 (≈ 1280 µM) | 250 (≈ 1280 µM) | 250 (≈ 1280 µM) | 250 (≈ 1280 µM) | 125 (≈ 640 µM) | 250 (≈ 1280 µM) | 250 (≈ 1280 µM) | 250 (≈ 1280 µM) | MIC (Leptospira interrogans [12]): inactive
8 | C[C@H]1c2cccc(O)c2C(=O)C2=C(O)[C@]3(O)C(=O)C(C(N)=O)=C(O)[C@@H](N(C)C)[C@@H]3[C@@H](O)[C@@H]21.O [DOXYCYCLINE] | inactive | inactive | Active | inactive | Active | 200 | 100 | 200 | 100 | 200 | 100 | 200 | 200 | 100 | 200 | 200 | 200 | MIC [29]: 100 µg/mL; Activity [30]: Active
9 | COc1cc(OC)c2c(O)c3c(cc2c1)OC(C)CC3=O (configuration not stated) | inactive | inactive | inactive | inactive | inactive |  |  |  |  |  |  |  |  |  |  |  |  | 
10 | CC1=C2C(=O)ON=C2CC(C)(C)O1 | inactive | inactive | inactive | inactive | Active | 250 (≈ 1380 µM) | 250 (≈ 1380 µM) | 250 (≈ 1380 µM) | 500 (≈ 2760 µM) | 250 (≈ 1380 µM) | 500 (≈ 2760 µM) | 125 (≈ 690 µM) | 500 (≈ 2760 µM) | 250 (≈ 1380 µM) | 500 (≈ 2760 µM) | 500 (≈ 2760 µM) | 500 (≈ 2760 µM) | MIC [29]: 500 µg/mL (≈ 2760 µM)
11 | CC1(C)CC2=NOC(=O)C2=C(c2ccccc2)O1 | inactive | inactive | inactive | inactive | inactive |  |  |  |  |  |  |  |  |  |  |  |  | 
12 | CC1(C)CC(=O)c2c(cc3ccccc3c2O)O1 | inactive | inactive | inactive | inactive | Active |  |  |  |  |  |  |  |  |  |  |  |  | 
13 | CC1(C)CC2=NOC(=O)C2=C(c2cccc3ccccc23)O1 | inactive | inactive | Active | inactive | Active | 500 (≈ 1700 µM) | 500 (≈ 1700 µM) | 250 (≈ 852 µM) | 500 (≈ 1700 µM) | 250 (≈ 852 µM) | 125 (≈ 426 µM) | 250 (≈ 852 µM) | 125 (≈ 426 µM) | 125 (≈ 426 µM) | 250 (≈ 852 µM) | 500 (≈ 1700 µM) | 250 (≈ 852 µM) | MIC [29]: 500 µg/mL (≈ 1700 µM)
14 | CC1(C)CC(O)=C2C(=O)c3ccccc3C=C2O1 | inactive | inactive | Active | inactive | Active |  |  |  |  |  |  |  |  |  |  |  |  | 
15 | CC1(C)CC2=NOC(=O)C2=C(c2ccccc2Cl)O1 | inactive | inactive | inactive | inactive | inactive |  |  |  |  |  |  |  |  |  |  |  |  | 
16 | COc1cc(OC)cc(C2=C3C(=O)ON=C3CC(C)(C)O2)c1 | inactive | inactive | inactive | inactive | inactive |  |  |  |  |  |  |  |  |  |  |  |  | 
17 | COc1cc(OC)c2c(O)c3c(cc2c1)OC(C)C(C)C3=O (configuration not stated) | inactive | inactive | inactive | inactive | inactive |  |  |  |  |  |  |  |  |  |  |  |  | 
18 | COc1ccc(C2=C3C(=O)ON=C3CC(C)(C)O2)cc1 | inactive | inactive | Active | inactive | Active | 250 (≈ 915 µM) | 250 (≈ 915 µM) | 250 (≈ 915 µM) | 250 (≈ 915 µM) | 250 (≈ 915 µM) | 125 (≈ 457 µM) | 250 (≈ 915 µM) | 125 (≈ 457 µM) | 250 (≈ 915 µM) | 250 (≈ 915 µM) | 250 (≈ 915 µM) | 250 (≈ 915 µM) | MIC [29]: 500 µg/mL (≈ 1830 µM)
